GASC1 inh – blocks human GASC-1 (KDM4C) demethylase activity | Q9H3R0 | GST-KDM4C 2-372, H3K9me3 peptide, LANCE TR-FRET | inhibition, % at 12.5 µM | 0.15% of 96,000 active | AID 720574;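 active means mean replicate inhibition above about 25%, with at least 55% of replicates also reaching it, limit read from the data, passing the limit was not always enough; inconclusive means only one of those two conditions met; inactive means neither condition met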
Target sequence (Q9H3R0 2-372 limits assumed): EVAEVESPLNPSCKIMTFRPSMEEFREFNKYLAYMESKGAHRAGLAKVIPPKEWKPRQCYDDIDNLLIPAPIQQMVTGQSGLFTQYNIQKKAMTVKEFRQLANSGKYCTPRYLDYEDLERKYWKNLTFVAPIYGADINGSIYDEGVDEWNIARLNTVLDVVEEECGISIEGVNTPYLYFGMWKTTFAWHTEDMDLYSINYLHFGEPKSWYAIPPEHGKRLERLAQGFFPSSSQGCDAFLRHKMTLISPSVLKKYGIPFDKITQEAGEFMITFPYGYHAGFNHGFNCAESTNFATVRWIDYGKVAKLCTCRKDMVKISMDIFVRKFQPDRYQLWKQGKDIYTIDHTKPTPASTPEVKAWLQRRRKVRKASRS
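Compound: one test concentration per compound; Material: GST-GASC-1 enzyme fragment 2-372; Amount: GASC-1 enzyme at 10 nM final in reaction; Also added: H3K9me3 peptide substrate, Fe(II), 2-oxoglutarate; Technique: LANCE TR-FRET; Times: 30 min demethylation and 1 h detection at room temperature.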
IDH1 mut inh – inhibitors of human IDH1 R132H | O75874 | IDH1 R132H reductase, diaphorase/resazurin fluorescence, 60 min | inhibition, % at 10 µM | 0.18% of 70,000 active | AID 624101; in the data active means inhibition above about 34%; inconclusive means no clear call, values can overlap the other calls; inactive means below about 11%;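 further: 0% = DMSO and 100% = no enzyme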
T cruzi growth-1 – blocks T. cruzi growth in NIH3T3 culture. AID 624255. T. cruzi beta-gal in NIH3T3, GalScreen luminescence, 90 h. 5.9% of 77,000 active. inhibition, % at 8.34 µM;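 active means mean inhibition above about 93%, with at least 55% of replicates each passing it, limit read from the data, passing the limit was not always enough; inconclusive means only one of those two conditions holds; inactive means neither condition holds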
T cruzi growth-2 – inhibitors of T. cruzi proliferation; shares compounds with T cruzi growth-1; T. cruzi beta-gal in NIH3T3, GalScreen luminescence, 90 h; inhibition, % at 8.35 µM; 72% of 5,600 active; AID 651739;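 active means mean replicate inhibition above about 95% and at least 55% of replicates individually reaching it, limit read from the data; inconclusive means only one of the two criteria is met; inactive means neither criterion is met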
T cruzi growth-3 – Trypanosoma cruzi proliferation inhibition. T. cruzi beta-gal in NIH3T3, GalScreen luminescence, 90 h. 21% of 5,600 active. shares compounds with T cruzi growth-1. inhibition, % at 2.09 µM. AID 651740;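 active means mean inhibition above about 95%, with at least 55% of replicates also reaching it, limit read from the data; inconclusive means meets just one of the two conditions; inactive means meets neither condition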;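 further: plate controls were neutral control median for no effect and positive control median for full effect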
NIH3T3 tox – kills mouse NIH/3T3 fibroblasts; shares compounds with T cruzi growth-1; NIH/3T3 viability, CellTiter-Glo ATP luminescence, 90 h; cytotoxicity (signal decrease), % at 8.35 µM; 14% of 5,600 active; AID 651742;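 active means mean signal decrease across replicates above about 35% based on untreated-well scatter, with enough replicates individually passing, limit read from the data; inconclusive means no rule stated though some were filed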;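 further: 0% = median of neutral control wells and 100% = median of positive control wells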
3T3 cytotox 2 – NIH/3T3 (mouse) viability loss | shares compounds with T cruzi growth-1 | NIH/3T3 viability, CellTiter-Glo ATP luminescence, 90 h | 56% of 5,600 active | inhibition, % at 24.9 µM | AID 651744;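 active means mean loss of cell viability signal at or above a set limit, and enough replicates individually reaching it; inconclusive means meets only the mean limit or only the replicate share; inactive means meets neither condition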;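 further: 0% = median of neutral control wells and 100% = median of positive control wells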
Starred values were filed as active, the others as inactive; ? = inconclusive; . = not tested or not shown. Many of the other results were omitted from the sample, so hits are more common in it than they were.

SMILES | GASC1 inh | IDH1 mut inh | T cruzi growth-1 | T cruzi growth-2 | T cruzi growth-3 | NIH3T3 tox | 3T3 cytotox 2
O=C(Nc1ccc(C(F)(F)F)cc1)Nc1ccc2c(c1)[C@H]1C[C@H](CC(=O)N3CCc4ccccc4C3)O[C@H](CO)[C@H]1O2 | 1 | 0 | ? | 85 | 110* | 54* | 106*
C[C@H]1CCCCO[C@@H](CN(C)S(=O)(=O)c2ccc(F)cc2)[C@@H](C)CN([C@@H](C)CO)C(=O)c2cc(NS(=O)(=O)c3ccc(Cl)cc3)ccc2O1 | 0 | -2 | 100* | 104* | ? | -10 | -6
C[C@H](CO)N1C[C@H](C)[C@@H](CN(C)S(=O)(=O)c2ccc(Cl)cc2)OCCCC[C@H](C)Oc2ccc(NC(=O)NC3CCCCC3)cc2C1=O | 0 | . | 106* | 109* | 75 | -10 | 0
O=C(Nc1cccc(Cl)c1)N[C@H]1CC[C@@H](CCn2cc(Cc3ccccc3)nn2)O[C@@H]1CO | 0 | 0 | -75 | . | . | . | .
CO[C@@H](CN(C)S(=O)(=O)c1ccc(C)cc1)[C@@H](C)CN(Cc1ccccc1Cl)[C@@H](C)CO | -2 | 0 | 64 | . | . | . | .
COc1ccccc1NC(=O)N(C)C[C@@H]1Oc2ncc(C#CCC(C)C)cc2C(=O)N([C@H](C)CO)C[C@@H]1C | -3 | 0 | 74 | . | . | . | .
C[C@@H]1CN([C@H](C)CO)C(=O)c2cc(NC(=O)C3CCCCC3)ccc2O[C@H]1CN(C)Cc1ccc(-c2ccccc2)cc1 | 0 | 3 | ? | 108* | -5 | 4 | 39*
O=C(CC(C(=O)O)N1CCCCC1)Nc1ccccc1 (stereo unspecified) | . | 0 | . | . | . | . | .
CC(C)CC#Cc1ccc2c(c1)O[C@@H](CN(C)CC1CCOCC1)[C@@H](C)CN([C@H](C)CO)S2(=O)=O | -2 | . | 118* | 108* | 91 | 16 | 104*
CC(=O)N1CC[C@H]2[C@H](CO)Nc3ccc(C#Cc4ccccc4F)cc3[C@H]21 | -3 | . | . | . | . | . | .
C[C@H]1CCCCO[C@@H](CN(C)C(=O)Nc2ccc(F)cc2)[C@@H](C)CN([C@@H](C)CO)C(=O)c2cc(NC(=O)Nc3ccc(C(F)(F)F)cc3)ccc2O1 | -1 | 1 | 102* | 102* | 111* | 7 | 14
O=C(Nc1cccc(F)c1)N1CCCCN2[C@@H](CO)[C@@H](c3ccc(-c4ccncc4)cc3)[C@@H]2C1 | -1 | . | ? | 104* | 83 | 23 | 43*
CC(C)CC#Cc1ccc2c(c1)O[C@@H](CN(C)C(=O)C1CC1)[C@@H](C)CN([C@@H](C)CO)S2(=O)=O | -3 | . | 92 | . | . | . | .
Cc1cccc(S(=O)(=O)N2C[C@H]3[C@@H](c4ccccc42)[C@H](CO)N3CC2CCOCC2)c1 | 1 | . | 32 | . | . | . | .
N#Cc1c(NC(=O)Cn2cnc3scc(-c4ccccc4)c3c2=O)sc2c1CCC2 | . | 0 | . | . | . | . | .
COC(=O)c1c(NC(=O)CSc2ccccn2)sc2c1CCC2 | . | 0 | . | . | . | . | .
C[C@H]1CCCCO[C@@H](CN(C)S(=O)(=O)c2ccc(F)cc2)[C@@H](C)CN([C@@H](C)CO)C(=O)c2cc(NS(=O)(=O)c3ccc(F)cc3)ccc2O1 | -3 | 0 | 119* | 105* | 33 | -13 | -17
C=C(C)[C@H]1C[C@@]2(C)C(=CC1=O)CC[C@@H](O)[C@@H]2C | . | 0 | . | . | . | . | .
N#C[C@@H]1[C@@H](c2ccccc2)[C@H](CO)N1S(=O)(=O)c1ccc(F)cc1 | 0 | . | 50 | . | . | . | .
Cn1c(=O)[nH]c(=O)c2c1ncn2CC(=O)NCc1ccccc1 | . | 2 | . | . | . | . | .
CCCC#Cc1ccc([C@@H]2[C@H]3CN(Cc4cccnc4)CCCCN3[C@H]2CO)cc1 | 0 | . | 92 | . | . | . | .
Cc1ccc(-c2ccc3c(c2)O[C@H](CN(C)Cc2ccncc2)[C@@H](C)CN([C@@H](C)CO)S3(=O)=O)cc1 | 0 | 1 | 124* | 103* | 104* | 69* | 103*
C[C@@H]1CCCCO[C@H](CN(C)C(=O)Nc2cccc3ccccc23)[C@H](C)CN([C@@H](C)CO)C(=O)c2cc(NC(=O)Nc3ccc(F)cc3)ccc2O1 | -4 | . | 101* | 112* | 60 | -14 | -11
C[C@@H]1CCCCO[C@@H](CN(C)CC2CCCCC2)[C@@H](C)CN([C@@H](C)CO)C(=O)c2cc(NC(=O)Nc3ccc4c(c3)OCO4)ccc2O1 | 16 | . | 92 | . | . | . | .
C[C@H]1CN([C@@H](C)CO)S(=O)(=O)c2ccc(C#Cc3ccc(F)cc3)cc2O[C@H]1CN(C)C(=O)NC1CCCC1 | -1 | -1 | 99* | 99* | 113* | 2 | 104*
SMILES | GASC1 inh | IDH1 mut inh | T cruzi growth-1 | T cruzi growth-2 | T cruzi growth-3 | NIH3T3 tox | 3T3 cytotox 2
C[C@H]1CN([C@@H](C)CO)S(=O)(=O)c2ccc(C#CC(C)(C)O)cc2O[C@@H]1CN(C)Cc1ccncc1 | 1 | 0 | 52 | . | . | . | .
CN1C(=O)c2cc(NC(=O)Cc3cccs3)ccc2OC[C@@H]2O[C@H](CC(=O)N[C@H]3CCN(Cc4ccccc4)C3)CC[C@H]21 | 0 | . | -64 | . | . | . | .
O=C(NCc1ccco1)c1cc2nc(-c3cccs3)cc(C(F)(F)Cl)n2n1 | . | 0 | . | . | . | . | .
COc1ccccc1S(=O)(=O)N1CC[C@@H]2[C@H]1c1cc(-c3ccccc3F)ccc1N[C@@H]2CO | -1 | . | 102* | 97* | 86 | 26 | 8
O=C(C1CC1)N1CCCCN2[C@H](CO)[C@@H](c3ccc(-c4cccc(F)c4)cc3)[C@@H]2C1 | 5 | . | 75 | . | . | . | .
C[C@@H]1CN([C@@H](C)CO)S(=O)(=O)c2ccc(Br)cc2O[C@H]1CN(C)C(=O)Nc1ccc2c(c1)OCO2 | -1 | . | . | . | . | . | .
C[C@@H]1CN([C@@H](C)CO)C(=O)c2cc(/C=C/c3ccccc3)cnc2O[C@H]1CN(C)Cc1ccccc1 | -2 | 0 | 133* | 107* | 109* | 25 | 104*
CN(C)C(=O)c1cccc(-c2ccc3c(c2)[C@@H]2[C@@H](CCN2C(=O)C2CC2)[C@H](CO)N3)c1 | 1 | . | 68 | . | . | . | .
C/C=C/c1ccc2c(c1)O[C@H](CN(C)Cc1ccccc1)[C@@H](C)CN([C@@H](C)CO)S2(=O)=O | 0 | 0 | 117* | 100* | 104* | 14 | 104*
C[C@@H]1CN([C@H](C)CO)C(=O)c2cc(NC(=O)C3CCCCC3)ccc2O[C@@H](C)CCCCO[C@H]1CN(C)Cc1ccncc1 | 0 | 3 | 103* | 65 | 32 | 0 | 3
C[C@@H]1CN([C@H](C)CO)C(=O)c2cc(NC(=O)Nc3cccc4ccccc34)ccc2O[C@@H](C)CCCCO[C@@H]1CN(C)S(=O)(=O)c1ccc(Cl)cc1 | 0 | . | 37 | . | . | . | .

From PubChem BioAssay
